Active and inactive are the calls of the source.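 How the source made its calls, unless noted: active means a full or partial loss of lipid-probe fluorescence in the fish gall bladder, intestine or both, judged by eye; inactive means no fluorescence loss, or compound toxic to the fish.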
Experiments:
[1] = inhibitors of TNFa-induced NFkB p65 translocation, primary screen, imaging, HUVEC, MLSMR starter and 10KST1 sets (AID 438;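 active means inhibition above 20% together with a positive visual image hit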;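 further: compound added about 3h40 before a 20 min TNFalpha stimulation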;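 on inhibition: signal is the nuclear over cytoplasmic p65 intensity ratio per well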); conditions: HUVEC TNFa-induced p65 nuclear translocation; cell count: measured here: nuclei count (cytotoxicity indicator), at 2.08 µM; inhibition: at 2 µM, stronger effect = higher value, 0% TNFa-plus-vehicle, 100% no-TNFa wells
[2] = inhibitors of E-selectin induction by TNFa, primary screen, imaging, HUVEC, immunofluorescence, MLSMR starter and 10KST1 sets (AID 487;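 active means visually confirmed hit in the image check and inhibition above 20%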;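 on inhibition: signal is fraction of cell area covered by stained E-selectin grains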;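 on nuclei count: 100% = median nuclei count of all wells on the same plate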); conditions: HUVEC TNFalpha-induced E-selectin immunofluorescence imaging, at 2 µM; inhibition: stronger effect = higher value; nuclei count: measured here: cell number, toxicity
[3] = DUSP6 inhibitors restoring Erk phosphorylation by chemical complementation, primary imaging in DUSP6-transfected HeLa (AID 609;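 active means compounds giving at least 50% inhibition in the cell-based MKP-3 phosphatase rescue imaging test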;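 on inhibition: phospho-Erk level distribution per well compared with pooled transfected vehicle control wells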); conditions: HeLa MKP-3 transfected, phospho-Erk imaging KS statistic, at 10 µM, cells stimulated with TPA for 15 min
[4] = molecular target: Dual specificity protein phosphatase 6 (Homo sapiens) (UniProt Q16828); assay: as above; conditions: HeLa MKP-3 transfected, phospho-Erk imaging KS statistic; at 10 µM; stronger effect = higher value; cells stimulated with TPA for 15 min
Sequence of Dual specificity protein phosphatase 6 (Homo sapiens) (Q16828 whole entry, looked up): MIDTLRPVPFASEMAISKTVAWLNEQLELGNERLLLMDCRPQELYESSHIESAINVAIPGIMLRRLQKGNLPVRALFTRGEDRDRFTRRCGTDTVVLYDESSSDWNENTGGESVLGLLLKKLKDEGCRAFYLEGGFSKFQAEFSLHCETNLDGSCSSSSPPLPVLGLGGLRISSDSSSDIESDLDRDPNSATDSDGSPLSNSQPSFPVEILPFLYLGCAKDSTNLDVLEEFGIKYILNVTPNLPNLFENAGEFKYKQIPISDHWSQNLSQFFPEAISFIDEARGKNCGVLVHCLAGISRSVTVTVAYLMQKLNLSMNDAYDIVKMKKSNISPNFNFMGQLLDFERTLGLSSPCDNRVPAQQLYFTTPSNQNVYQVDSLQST

[5] = molecular target: Voltage-gated potassium channel subunit beta-2 (Rattus norvegicus) (UniProt P62483); assay: KvBeta enzyme negative modulators, primary screen, biochemical, NADPH fluorescence (AID 622;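 active means fluorescence slope higher than the sample average by over 3 SD, cut at about -0.22 in these data, passing the limit was not always enough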;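 further: slope of raw intensity against log time taken from 70 to 1610 s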); conditions: recombinant KvBeta, 4-cyanobenzaldehyde reduction, at 10 µM, stronger effect = higher value
Sequence of Voltage-gated potassium channel subunit beta-2 (Rattus norvegicus) (P62483 whole entry, looked up): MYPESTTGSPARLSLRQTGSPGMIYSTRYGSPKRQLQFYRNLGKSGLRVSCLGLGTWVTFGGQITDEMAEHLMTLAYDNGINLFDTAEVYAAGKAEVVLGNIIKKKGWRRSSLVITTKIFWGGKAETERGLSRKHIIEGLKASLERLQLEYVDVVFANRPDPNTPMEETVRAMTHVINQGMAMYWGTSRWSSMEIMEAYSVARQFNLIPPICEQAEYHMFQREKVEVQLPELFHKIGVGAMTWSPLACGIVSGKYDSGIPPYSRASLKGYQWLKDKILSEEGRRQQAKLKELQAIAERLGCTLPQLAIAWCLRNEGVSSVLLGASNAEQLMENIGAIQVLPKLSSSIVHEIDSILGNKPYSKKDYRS

[6] = molecular target: Voltage-gated potassium channel subunit beta-2 (Rattus norvegicus) (UniProt P62483); assay: KvBeta positive modulators, primary screen, biochemical, NADPH fluorescence (AID 623;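 active means NADPH fluorescence slope more negative than the mean of all samples by about 3 SD, 99.7% confidence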;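 further: fluorescence intensity change per second fitted from 20 to 320 s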); conditions: Recombinant KvBeta, NADPH fluorescence decrease slope, 10 min; at 10 µM; stronger effect = lower value
[7] = molecular target: Alpha-2C adrenergic receptor (Homo sapiens) (UniProt P18825); assay: modulators of alpha2C/GIRK thallium flux, primary screen, cell-based, HEK293 alpha2C/GIRK1/2 (AID 624;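 active means fluorescence slope after compound addition differing from the mean of all screened samples at 99.7% confidence, in either direction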;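 further: slope of fluorescence ratio to pre-addition baseline per second over 15 to 24 s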); conditions: thallium flux BTC fluorescence, at 10 µM, actives lie on both sides
Sequence of Alpha-2C adrenergic receptor (Homo sapiens) (P18825 whole entry, looked up): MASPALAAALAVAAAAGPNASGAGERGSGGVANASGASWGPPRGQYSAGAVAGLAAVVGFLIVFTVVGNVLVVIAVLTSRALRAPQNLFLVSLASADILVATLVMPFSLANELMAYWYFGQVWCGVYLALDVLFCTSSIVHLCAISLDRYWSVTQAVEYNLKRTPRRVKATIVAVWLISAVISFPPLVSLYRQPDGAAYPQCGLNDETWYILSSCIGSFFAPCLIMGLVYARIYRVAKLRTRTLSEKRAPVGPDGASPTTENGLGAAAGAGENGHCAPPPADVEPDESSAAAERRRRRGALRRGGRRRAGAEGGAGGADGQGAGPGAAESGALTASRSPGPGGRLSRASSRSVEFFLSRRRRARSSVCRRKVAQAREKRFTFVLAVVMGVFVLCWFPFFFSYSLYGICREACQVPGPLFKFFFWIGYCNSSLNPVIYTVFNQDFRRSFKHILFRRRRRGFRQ

[8] = inhibitors of larval lipid processing in zebrafish, primary screen, whole organism, PED6 fluorescence, gall bladder and intestine (AID 686); conditions: Zebrafish larvae PED6 lipid processing, fluorescence scoring; screened at 20 µM (by protocol);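 further: larvae 5 to 7 days old with five fish per well; signal comes from phospholipase A2 cleavage of quenched PED6 carried via bile; overnight exposure to compound and PED6 before scoring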
Summary of the method: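 Doses: 20 µM single dose. Test system: live zebrafish larvae aged 5-7 days, whole organism. Quantity: five larvae per well. Measured by: By-eye fluorescence microscopy. Reagent: ingested quenched lipid PED6 at 100 nM. Read-out: visual per-well fluorescence inhibition score. Times: overnight exposure of larvae to compound plus PED6.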

[9] = inhibitors of Chlamydomonas gravitaxis, primary screen, whole organism, Chlamydomonas reinhardtii, WT vs cilia-less mutant, absorbance, 96-well (AID 463189;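 active means inhibition at or above 50% relative to wild type and mutant plate controls; inactive means inhibition below 50%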;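 further: 0% = wild type cc124 cells in DMSO and 100% = ciliumless bld1 mutant cells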); conditions: OD600 absorbance, 2 days, at 10 µM, stronger effect = higher value
[10] = measured here: cell density z-score
[11] = measured here: nuclear c-Myc green intensity z-score
[12] = measured here: nuclear pErk red intensity z-score, stronger effect = higher value

Row | SMILES | cell count [1] | inhibition [1] | inhibition [2] | nuclei count [2] [%] | z-score [3, 10] | z-score [3, 11] | z-score [3, 12] | inhibition [4] | fluorescence slope [5] | NADPH fluorescence slope [6] | slope [7] | outcome [8] | inhibition [9]
1 | COc1ccc2[nH]c3c(N4CCN(Cc5ccc6c(c5)OCO6)CC4)ncnc3c2c1 | 428 | -0.7% (inactive) | -50.8% (inactive) | 137 | 0.867 | -0.34 | 0.0587 | 0.671% (inactive) | -0.302 (inactive) | 2.3e-06 (inactive) | 0.00419 (inactive) | inactive | 141% (active)
2 | CCOC(=O)c1nc2nc(C)c(Cl)c(=O)n2[nH]1 | 529 | 3.9% (inactive) | -83.9% (inactive) | 153 | 0.438 | -0.565 | -0.252 | 14% (inactive) | -0.497 (inactive) | -4.1e-05 (inactive) | 0.00501 (inactive) | inactive | 0.754% (inactive)
3 | CN1CCN(C(=O)CSc2nc(-c3ccncc3)ccc2C#N)CC1 | 690 | -11.2% (inactive) | -21.2% (inactive) | 192 | 0.498 | 0.894 | -1.8 | -7.28% (inactive) | -0.416 (inactive) | -5e-05 (inactive) | 0.00348 (inactive) | inactive | -6.09% (inactive)
4 | COC(=O)CSC1=C(C#N)C(=O)NC2(CCCCC2)S1 | 573 | -10.7% (inactive) | -35.3% (inactive) | 154 | -0.563 | 0.765 | 0.767 | -11.5% (inactive) | -0.493 (inactive) | -4.7e-05 (inactive) | 0.00592 (inactive) | inactive | -6.72% (inactive)
5 | COc1ccc(-c2ncncc2-c2csc(C)n2)c(O)c1 | 573 | -4.5% (inactive) | -141% (inactive) | 135 | 0.355 | -1.54 | -0.34 | 1.9e-07% (inactive) | -0.509 (inactive) | -3.3e-05 (inactive) | 0.00463 (inactive) | inactive | 3.68% (inactive)
6 | COc1ccc(S(=O)(=O)N2CCC(N3CCCCC3)CC2)cc1 | 454 | -22.7% (inactive) | -217% (inactive) | 148 | 0.445 | -1.43 | -2.35 | 29.3% (inactive) | -0.314 (inactive) | -2e-05 (inactive) | 0.00443 (inactive) | inactive | 68% (active)
7 | O=C(CCC(=O)CCN1CCCCC1)CCN1CCCCC1 | 641 | -2.1% (inactive) | 5.3% (inactive) | 170 | -0.3 | 1.66 | 0.253 | 15.1% (inactive) | -0.506 (inactive) | -0.000129 (inactive) | 0.00498 (inactive) | inactive | 12.4% (inactive)
8 | CCC1(C)Cc2c(sc3c2c(=O)n(C)c2nnc(SCC(=O)c4ccc(Cl)cc4)n32)CO1 (stereo unspecified) | 559 | -2.6% (inactive) | -61.6% (inactive) | 121 | -1.48 | 3.25 | -1.65 | 9.82% (inactive) | -0.37 (inactive) | 2e-05 (inactive) | 0.00685 (inactive) | inactive | -10.8% (inactive)
9 | COc1ccc2c(=O)c(-c3nc(C)cs3)coc2c1 | 559 | -18.2% (inactive) | -220% (inactive) | 141 | 1.07 | 0.0883 | 0.691 | 1.98% (inactive) | -0.543 (inactive) | -3.8e-05 (inactive) | 0.0045 (inactive) | inactive | 1.43% (inactive)
10 | CCOc1ccc(CC2CC(=O)NC2=O)cc1 (stereo unspecified) | 622 | 2.8% (inactive) | -113% (inactive) | 185 | -0.992 | -0.148 | 1.17 | -0.159% (inactive) | -0.484 (inactive) | -9.9e-05 (inactive) | 0.00492 (inactive) | inactive | 9.39% (inactive)
11 | Cc1nc(Nc2ncc3c(n2)CC(C)(C)CC3=O)nc2ccccc12 | 532 | -10.9% (inactive) | -13% (inactive) | 195 | -2.93 | -0.197 | 3.21 | -3.5% (inactive) | -0.376 (inactive) | -2.4e-05 (inactive) | 0.0055 (inactive) | inactive | -7.48% (inactive)
12 | O=C(c1ccccc1F)N1CCC(N2CCCCCC2)CC1 | 332 | -3.1% (inactive) | -138% (inactive) | 95.6 | 0.261 | -1.02 | -0.289 | 15.1% (inactive) | -0.493 (inactive) | -1.4e-05 (inactive) | 0.00789 (inactive) | inactive | 50.6% (active)
13 | CC(C)C(C(=O)Nc1ncn[nH]1)N1C(=O)c2ccccc2C1=O (stereo unspecified) | 520 | -7% (inactive) | -28.4% (inactive) | 121 | -1.38 | 0.141 | 1.7 | -4.27% (inactive) | -0.47 (inactive) | -7.2e-06 (inactive) | 0.0054 (inactive) | inactive | 0.44% (inactive)
14 | CCCCC1CC1C(=O)Nc1ccc(OC)c(OC)c1 (stereo unspecified) | 421 | -0.9% (inactive) | -42.1% (inactive) | 190 | -1.27 | -0.533 | 0.586 | -8.95% (inactive) | -0.39 (inactive) | -2.3e-05 (inactive) | 0.00756 (inactive) | inactive | 22% (inactive)
15 | CN1CCc2c(sc3c2C(=O)NC(c2ccco2)N3)C1 (stereo unspecified) | 554 | -12% (inactive) | -9.3% (inactive) | 170 | -0.0126 | -0.484 | 0.477 | 4.72% (inactive) | -0.43 (inactive) | -3.1e-06 (inactive) | 0.00594 (inactive) | inactive | 7.66% (inactive)
16 | O=C(C1=C(O)C(=O)N(CCN2CCOCC2)C1c1cccnc1)c1cc2ccccc2o1 (stereo unspecified) | 451 | 4.1% (inactive) | -45.7% (inactive) | 168 | -0.44 | 2.22 | 0.434 | 15% (inactive) | -0.41 (inactive) | -6.5e-05 (inactive) | 0.00612 (inactive) | inactive | -5.22% (inactive)
17 | Cc1ccc(-n2c(=O)c3c4c(sc3n3c(C)nnc23)COC(C(C)C)C4)cc1 (stereo unspecified) | 551 | -2.6% (inactive) | -1.3% (inactive) | 122 | 0.656 | -0.667 | -0.392 | 9.82% (inactive) | -0.411 (inactive) | 2.1e-05 (inactive) | 0.00541 (inactive) | inactive | 49.1% (inactive)
18 | CC(C)N1CC=C2C(C#N)=C(N)C(C#N)(C#N)C(c3ccccc3)C2C1 (stereo unspecified) | 535 | -3.2% (inactive) | -126% (inactive) | 218 | 0.674 | 3.57 | 1.58 | 68.6% (inactive) | -0.366 (inactive) | -2.3e-05 (inactive) | 0.000192 (inactive) | inactive | 11.1% (inactive)
19 | COc1cccc(-c2nc(N3CCC(C)CC3)c3ccccc3n2)c1O | 573 | -3.3% (inactive) | 48.3% (inactive) | 120 | 0.534 | -0.819 | 1.15 | -12.3% (inactive) | -0.409 (inactive) | -3.4e-05 (inactive) | 0.00378 (inactive) | inactive | 9.22% (inactive)
20 | CCOC(=O)c1c(CN2CCN(C)CC2)n(C)c2cc(Br)c(OC)cc12 | 320 | -0.7% (inactive) | -50.3% (inactive) | 138 | -0.018 | 0.891 | 1.91 | -12.3% (inactive) | -0.462 (inactive) | -0.000148 (inactive) | 0.00634 (inactive) | inactive | 53.1% (active)
21 | CCCSc1nc(C)c(CC(=O)OCC)c(=O)[nH]1 | 573 | -10.2% (inactive) | -162% (inactive) | 138 | -0.128 | -1.19 | 1.09 | 1.98% (inactive) | -0.508 (inactive) | -6e-05 (inactive) | 0.008 (inactive) | inactive | 6.42% (inactive)
22 | CN1C(=O)CC(N2CCN(c3ccc(Cl)c(Cl)c3)CC2)C1=O (stereo unspecified) | 379 | -3.9% (inactive) | -80.8% (inactive) | 94.7 | -1.07 | 0.418 | -1.7 | 5.65% (inactive) | -0.541 (inactive) | -7.5e-05 (inactive) | 0.00484 (inactive) | inactive | 0.241% (inactive)
23 | CCOC(=O)CC1=C(C(=O)OCC)C(c2ccc(OC)c(OC)c2)C(C#N)=C(N)O1 (stereo unspecified) | 471 | -4.3% (inactive) | -157% (inactive) | 163 | -0.376 | -0.993 | -1.45 | 4.25% (inactive) | -0.359 (inactive) | 6.8e-06 (inactive) | 0.00447 (inactive) | inactive | 24.9% (inactive)
24 | COc1ccc(/C(O)=C2/C(=O)C(=O)N(CCCN(C)C)C2c2ccccc2)cc1OC (stereo unspecified) | 346 | -14.7% (inactive) | -317% (inactive) | 131 | -0.204 | -0.251 | 0.0495 | 9.39% (inactive) | -0.386 (inactive) | -3.5e-05 (inactive) | 0.00558 (inactive) | inactive | -0.889% (inactive)
25 | Cc1cc(C)cc(-n2c3nc4ccccc4nc3c3c(=O)n(Cc4ccco4)cnc32)c1 | 319 | -15.5% (inactive) | -94.4% (inactive) | 134 | 0.126 | -0.244 | -0.872 | 3.5% (inactive) | -0.396 (inactive) | -0.000101 (inactive) | 0.0051 (inactive) | inactive | -2.54% (inactive)
26 | CCN(CC)CCNc1nc2c(c(=O)[nH]c(=O)n2C)n1CCOc1ccccc1 | 501 | -1.2% (inactive) | -206% (inactive) | 135 | 0.0299 | -1.12 | -0.109 | 12.3% (inactive) | -0.534 (inactive) | -4.4e-05 (inactive) | 0.00521 (inactive) | inactive | 0.39% (inactive)
27 | c1coc(-c2nc3nc4ccccc4nc3n2-c2ccc3c(c2)OCCO3)c1 | 365 | -1.4% (inactive) | -29.5% (inactive) | 152 | 0.934 | 0.669 | -1.25 | 11.4% (inactive) | -0.363 (inactive) | -0.000166 (inactive) | 0.00503 (inactive) | inactive | 12.2% (inactive)

From PubChem BioAssay
